Published values pooled from the literature.
Compare with care: the assays were run in different laboratories.

The AUC(0-t) of CCC[C@@](N)(CO)CCc1ccc(OCCCCCC(C)C)cc1 is reported as 6.18 µM·h (rat; plasma; oral; 30 mg/kg).
The AUC(0-inf) of N=c1c2c(-c3ccccc3)c(-c3ccccc3)n(Cc3ccccc3)c2ncn1[C@H]1CC[C@H](O)CC1 is reported as 1500 ng·h/mL (male Sprague-Dawley rat; plasma; oral; 2 mg/kg; single dose).
For [2H]C([2H])([2H])n1cc2cc(Nc3nc(=O)n(Cc4ncn(C)n4)c(=O)n3Cc3cc(F)c(F)cc3F)c(Cl)cc2n1, the AUC(0-t) was 89900 ng·h/mL (male Sprague-Dawley rat; plasma; intravenous; 5 mg/kg).
With CC(C)(C)[C@H](NC(=O)[C@H](CCONC(=N)N)NC(=O)Cc1ccc(CNC(=N)N)cc1)C(=O)N[C@@H](CCONC(=N)N)C(=O)NCc1ccc(C(=N)N)cc1 the AUC(0-inf) was 9640 ng·h/mL (male Sprague-Dawley rat; plasma; intraperitoneal; 2.5 mg/kg).
For [2H]C([2H])(c1cc(F)c(F)cc1F)n1c(=O)n(Cc2ncn(C)n2)c(=O)[nH]/c1=N\c1cc2cn(C)nc2cc1Cl, the AUC(0-t) was 451000 ng·h/mL (male Sprague-Dawley rat; plasma; oral; 25 mg/kg).
With COC(=O)C(NC(=O)c1cn(CCCCCF)c2ccccc12)C(C)(C)C (stereo not shown) the AUC(0-t) was 17 ng·h/mL (male Sprague-Dawley rat; plasma; subcutaneous; 100 µg/kg).
Cl.Cl.O=C(CCN1CCCCC1)c1ccc(-c2ccc(C(=O)CCN3CCCCC3)cc2)cc1 has an AUC(0-t) of 251 ng·h/mL (Sprague-Dawley rat; plasma; intravenous; 5 mg/kg).
For CCCCCn1cc(C(=O)Nc2cccc3ccccc23)c2ccccc21, the AUC(0-inf) was 5960 ng·h/mL (male Long-Evans rat; plasma; intraperitoneal; 3 mg/kg).
The AUC(0-t) of Cn1cnc(Cn2c(=O)[nH]/c(=N\c3cc4cn(C)nc4cc3Cl)n(Cc3cc(F)c(F)cc3F)c2=O)n1 is reported as 515000 ng·h/mL (male Sprague-Dawley rat; plasma; oral; 25 mg/kg).
O=C([O-])C(=O)[O-].[NH-][C@@H]1CCCC[C@H]1[NH-].[Pt+4] (relative stereo) has an AUC(0-t) of 111 ng·h/mL (rat; plasma; oral; 10 mg/kg).
The AUC(0-t) of CN(C)C(=O)Oc1cc(OC(=O)N(C)C)cc(-c2cc3ccc(O)cc3o2)c1 is reported as 17.7 ng·h/mL (male rat; plasma; oral; 5 mg/kg).
The AUC(0-inf) of CCCCCn1nc(C(=O)Nc2cccc3ccccc23)c2ccccc21 is reported as 314 ng·h/mL (male Long-Evans rat; plasma; intraperitoneal; 3 mg/kg).
For CCCCCCCC(=O)N[C@@H](CCCCN)C(=O)N[C@@H](CCCCN)C(=O)N[C@@H](C)C(=O)N[C@@H](CC(C)C)C(=O)N[C@@H](CCCCN)C(=O)N[C@@H](CC(C)C)C(=O)N[C@@H](C)C(=O)N[C@@H](CCCCN)C(=O)N[C@@H](CCCCN)C(=O)N1CCC[C@H]1C(=O)N[C@@H](CC(C)C)C(=O)N[C@@H](CCCCN)C(=O)N[C@@H](CC(C)C)C(=O)N[C@@H](CC(C)C)C(=O)N[C@@H](CCCCN)C(N)=O, the AUC(0-inf) was 273 ng·h/mL (male Sprague-Dawley rat; blood; intravenous; 3 mg/kg; infusion).
